Measured values published in ChEMBL document CHEMBL1158682, “Detecting potential teratogenic alkaloids from blue cohosh rhizomes using an in vitro rat embryo culture” (J Nat Prod, 1999).

What was measured:
[1] = organism: Rattus norvegicus; test: Effect on growth and morphogenesis of organogenesis-staged rat embryo at 5 ug/mL after 45 hrs relative to control; assay type: functional
Outline: (§1)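 Time-pregnant rats were euthanized with CO2 on gestation day 9. Embryos were dissected on day 9.5 at stages 11a-11c and cultured in 2.0 mL rat serum plus 0.5 mL Waymouth's MB 752/1 with penicillin-streptomycin. Test material in EtOH-DMSO (1:1) was added at culture start, with a solvent control. Growth, development score and major malformations were assessed after 45 h; controls were pooled across experiments.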

[2] = Teratogenic activity in rat embryo assessed as incidence of major malformation at 20 ug/mL after 45 hrs relative to control; assay type: toxicity; outline: as §1
[3] = Teratogenic activity in rat embryo assessed as incidence of major malformation at 50 ug/mL after 45 hrs relative to control; assay type: toxicity; outline: as §1
[4] = Teratogenic activity in rat embryo assessed as incidence of major malformation at 80 ug/mL after 45 hrs relative to control; assay type: toxicity; outline: as §1
[5] = Teratogenic activity in rat embryo assessed as incidence of major malformation at 250 ug/mL after 45 hrs relative to control; assay type: toxicity; outline: as §1
[6] = Binding affinity to nicotinic receptor
[7] = organism: Rattus norvegicus; test: Effect on growth and morphogenesis of organogenesis-staged rat embryo at 20 ug/mL after 45 hrs relative to control; assay type: functional; outline: as §1
[8] = organism: Rattus norvegicus; test: Effect on growth and morphogenesis of organogenesis-staged rat embryo at 80 ug/mL after 45 hrs relative to control; assay type: functional; outline: as §1
[9] = organism: Rattus norvegicus; test: Effect on growth and morphogenesis of organogenesis-staged rat embryo at 250 ug/mL after 45 hrs relative to control; assay type: functional; outline: as §1
[10] = Teratogenic activity in rat embryo assessed as incidence of major malformation at 5 ug/mL after 45 hrs relative to control; assay type: toxicity; outline: as §1
[11] = Binding affinity to muscarinic acetylcholine receptor
[12] = Teratogenic activity in rat embryo assessed as incidence of major malformation at 1.25 ug/mL after 45 hrs relative to control; assay type: toxicity; outline: as §1
[13] = organism: Rattus norvegicus; test: Effect on growth and morphogenesis of organogenesis-staged rat embryo at 1.25 ug/mL after 45 hrs relative to control; assay type: functional
Outline: (§2)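 Rat whole embryo culture: gestation day 9.5 embryos (stages 11a-11c) dissected from time-pregnant dams. Medium was 2.0 mL rat serum plus 0.5 mL Waymouth's MB 752/1 with penicillin-streptomycin. Test material was dissolved in EtOH-DMSO (1:1) and added at the start of culture; the solvent served as control. After 45 h, a developmental score was assigned and major malformations recorded. Controls were pooled across experiments.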

[14] = organism: Rattus norvegicus; test: Effect on growth and morphogenesis of organogenesis-staged rat embryo at 0.1 ug/mL after 45 hrs relative to control; assay type: functional; outline: as §2
[15] = Embryotoxicity in rat embryo at 5 ug/mL; assay type: toxicity; outline: as §1
[16] = Embryotoxicity in rat embryo at 20 ug/mL; assay type: toxicity; outline: as §1
[17] = Embryotoxicity in rat embryo at 80 ug/mL; assay type: toxicity; outline: as §1
[18] = Embryotoxicity in rat embryo at 250 ug/mL; assay type: toxicity; outline: as §1

Row | Structure (SMILES) | Activity [1] | Activity [2] | Activity [3] | Activity [4] | Activity [5] | IC50 [6] | Activity [7] | Activity [8] | Activity [9] | Activity [10] | IC50 [11] | Activity [12] | Activity [13] | Activity [14] | Activity [15] | Activity [16] | Activity [17] | Activity [18]
1 | CN1C[C@@H]2C[C@H](C1)c1cccc(=O)n1C2 | 29% | 29.8% | 26.2% | 24% | 22.9% | 0.05 µM | – | – | – | – | – | – | – | – | – | – | – | –
2 | O=C1CCC[C@@H]2[C@@H]3C[C@H](CN12)[C@H]1CCCCN1C3 | 29.5% | – | – | – | – | – | 29.2% | 30.5% | – | – | – | – | – | – | – | – | – | –
3 | O=c1cccc2n1C[C@H]1C[C@@H]2CN2CCCC[C@H]12 [ANAGYRINE] | 28.2% | Not Active | – | Not Active | Active | 2100 µM | 26.5% | 28.2% | 15.5% | Not Active | 132 µM | – | – | – | – | – | – | –
4 | COc1ccc2c(c1O)-c1c(O)c(OC)cc3c1[C@H](C2)[N+](C)(C)CC3 [MAGNOFLORINE] | 29% | Not Active | – | Not Active | – | – | 27.8% | 28.2% | – | Not Active | – | Not Active | 28.2% | – | – | – | – | –
5 | COc1ccc2c(=O)oc3c(OC)cc(CCN(C)C)c4c(=O)oc1c2c34 [TASPINE] | – | – | – | – | – | – | – | – | – | Not Active | – | Not Active | 27.7% | 27.6% | Toxic | Toxic | Toxic | Toxic
6 | CN1CCCCC1CC(=O)c1ccc(O)cc1 (stereo not given) [THALICHROIDINE] | 30.8% | Not Active | – | – | – | – | 29.5% | 29.2% | – | Not Active | – | – | – | – | – | – | – | –
